Screening data as filed in PubChem BioAssay.
This excerpt belongs to a sample that is enriched for hits.
XBP1 UPR activ – activators of adaptive arm of unfolded protein response (XBP1); 0.33% of 330,000 active; AID 463104; CHO-XBP1 luciferase reporter, IRE1-XBP1 UPR activation, luminescence; percent of tunicamycin response, DMSO as zero; activation, % at 20 µM;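 active = versus positive control, 20 µM dose yields 30% or more activation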;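 also: 100% = tunicamycin at 10 µg/mL and 0% = DMSO only wells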
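Assay system: CHO-XBP1 luciferase reporter cells; Schedule: 6 h treatment, 37 °C; Detection: glow luminescence from Steady-Glo reagent; Benchmarks: high control tunicamycin 10 µg/mL final, low control DMSO vehicle only.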
UPR CHOP act – apoptotic UPR (CHOP) activation; CHO-CHOP luciferase reporter, luminescence; percent of tunicamycin response over DMSO baseline; activation, % at 10 µM; 0.34% of 330,000 active;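 active = at 10 µM dose, activation of 40% or more, normalized to positive control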;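 also: 100% = tunicamycin at 10 µg/mL and 0% = DMSO alone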
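Test system: CHO CHOP reporter cells. Input: 500 CHO-CHOP cells per well. Medium: F12 with 10% FBS. Technique: luciferase luminescence. Measure: percent activation relative to tunicamycin control. Dosing: 10 µM compound, 0.5% DMSO. Timing: 16-18 h cell attachment, then 6 h compound exposure, 37 °C.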
697 NFkB inh – lowers PMA/ionomycin-induced NF-kB signal in 697 B cells; 697 B-cell NF-kB luciferase reporter, 16 h; inhibition, % at 4 µM; 0.33% of 330,000 active; in the data active = inhibition above about 35%
CHOP inhibitor – blocks CHOP induction under ER stress; CHO-K1 CHOP-promoter luciferase, tunicamycin-induced, 15-18 h; inhibition, % at 10 µM; 3.8% of 220,000 active; AID 2732;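 active = compounds that reduced the stress-induced luciferase reporter signal by more than about 70% of percent inhibition, limit read from the data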;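 also: 0% = tunicamycin plus vehicle and 100% = wells without tunicamycin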
Jurkat NFkB inh – inhibitors of the PMA/ionomycin-induced NF-kB reporter in Jurkat cells | PMA/ionomycin-induced NF-kB luciferase reporter, luminescence | inhibition, % at 4 µM | 0.53% of 330,000 active | AID 435003; in the data active = inhibition above about 50%
CHOP confirm – confirmation of CHOP induction inhibitors; 45% of 2,100 active; shares compounds with CHOP inhibitor; CHO-CHOP promoter luciferase reporter, tunicamycin-induced, luminescence; AID 504437; inhibition, % at 10 µM;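 active = mean of three repeat readings of reporter signal inhibition above a set limit, cut at about 70% in these data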;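 also: 0% = tunicamycin plus vehicle and 100% = wells lacking tunicamycin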
The depositor's hits bear a star; . = no result shown.

SMILES	XBP1 UPR activ	UPR CHOP act	697 NFkB inh	CHOP inhibitor	Jurkat NFkB inh	CHOP confirm
O=C(NC(Cc1c[nH]c2ccccc12)C(=O)O)c1cccs1 (centres undefined)	0.9	0.1	2.6	21.5	7.0	.
COc1ccccc1CNC(=O)CSc1ccc(-c2ccncc2)nn1	-2.3	-0.9	-3.8	2.4	0.7	.
CC(C)(C)c1cc(-c2nc(N)nc(N)n2)cc(C(C)(C)C)c1	-1.8	1.1	8.6	102.9*	3.9	57.3
CCOC(=O)CN1C(c2ccc(O)cc2)Nc2ccc(Br)cc2C1c1ccccc1 (centres undefined)	-0.9	2.8	-20.2	107.7*	-12.6	118.6*
CC1(C2CC2)NC(=O)N(CC(=O)Nc2ccccc2F)C1=O (centres undefined)	-2.7	1.5	4.3	.	-3.3	.
CCOC(=O)Cc1csc(NC(=O)NC2(C(F)(F)F)Oc3ccc(Cl)cc3O2)n1 (centres undefined)	10.9	7.0	-31.8	104.6*	18.5	111.3*
CCOC(=O)c1csc(NNC=O)n1	0.1	0.4	4.2	1.3	6.9	.
O=C(CN1CCOCC1)NCc1cc([N+](=O)[O-])ccc1O	-3.4	2.5	-10.5	.	-1.1	.
CNc1ccc(/C=C2\COc3ccccc3C2=O)cc1[N+](=O)[O-]	3.5	4.1	-9.0	-56.0	-42.9	.
O=C(O)CCCCCN1C(=O)/C(=C\c2cn(-c3ccccc3)nc2-c2cccs2)SC1=S	-1.4	2.8	12.6	9.1	11.3	.
Cc1nc(Nc2ccccc2)sc1C(=O)c1ccccc1	3.9	5.0	-54.3	17.7	-44.1	.
CCCCCCCc1nc2sc3c(c2c(=O)n1N)CC(C)(C)OC3	-0.4	0.9	-9.2	0.6	7.4	.
Cc1ccc(S(=O)(=O)N2CCN(CCc3ccccc3)CC2)c(C)c1	-0.9	-0.5	-12.1	.	22.6	.
Cc1cccc(C)c1NC(=O)NC1(C(=O)N2CCCC2)CCCCC1	-1.7	-0.4	8.0	.	6.8	.
COc1ccccc1-c1cc(C(F)(F)F)nc(S(=O)(=O)CCCC(=O)N2CCOCC2)n1	-9.9	-4.8	-244.3	.	28.0	67.3
CC(Oc1ccc(Br)cc1)C(=O)Nc1ccc(S(=O)(=O)N(C)C2CCN(C)CC2)cc1 (centres undefined)	6.8	0.6	-37.3	.	23.6	.
CCc1nn(CC(=O)NCCC(C)C)c(=O)c2cc3c(OC)cccc3n12	0.1	0.2	5.8	.	-12.6	.
Cc1cc(Nc2ccc(Br)cc2)nc(-c2ccccc2O)n1	-0.9	1.4	-6.5	.	-9.1	.
Cc1ccc(Cl)cc1NC(=O)COC(=O)CC1CC2CCC1C2 (centres undefined)	-0.8	-0.9	-4.0	99.8*	-9.0	68.0
CCOC(=O)CN(C)Cc1cn(C)nc1-c1ccc(Oc2ccccc2)cc1	-5.0	3.4	-18.7	.	-14.4	.
Cc1ccc(C(=O)NCCSc2ccc(Cl)cc2)cc1S(=O)(=O)Nc1ccccc1	-5.2	-1.0	-0.9	78.7*	12.4	.
C/C(=N\N=C1\NC(=O)C(CC(=O)Nc2ccc(C)c(Cl)c2)S1)C(C)(C)C (centres undefined)	-1.1	-1.7	-4.6	106.2*	17.0	107.0*
Cc1ccc(S(=O)(=O)N(CC(=O)N2CCOCC2)c2ccc(C(C)C)cc2)cc1	-1.5	-0.3	-14.8	.	12.4	.
CCC1(C)NC(=O)N(CC(=O)NCC(=O)Nc2c(C)cc(C)cc2C)C1=O (centres undefined)	2.0	-0.5	19.5	.	-20.1	.
CSc1ccc(OC2CCCCC2NS(=O)(=O)c2ccccc2)cc1 (centres undefined)	-0.8	-3.0	-0.9	52.9	-19.9	.
SMILES	XBP1 UPR activ	UPR CHOP act	697 NFkB inh	CHOP inhibitor	Jurkat NFkB inh	CHOP confirm
COc1cc2c(cc1/C=C1/NC(=O)N(CC(=O)Nc3ccccc3)C1=O)OCO2	-0.7	-1.0	15.8	102.2*	9.3	20.7
O=C(Cn1c(=O)cnc2ccccc21)N1CCN(S(=O)(=O)c2ccccc2Br)CC1	-4.4	-0.8	0.2	.	5.9	.
O=C(NCc1ccccc1Cl)C1CCC(CNc2nc(=S)[nH]c3ccccc23)CC1 (centres undefined)	4.3	-2.2	-21.1	98.1*	-24.1	15.7
CCn1c(CC(=O)Nc2ccc(F)cc2)nnc1SCC(=O)Nc1nnc(C)s1	-1.2	-1.5	-10.0	.	-2.0	.
C=CCOC(=O)C1=C(C)NC(SCC)=C(C#N)C1c1ccc(Cl)cc1 (centres undefined)	5.5	0.2	18.3	102.0*	11.5	59.4
O=C(c1cccs1)N1N=C(c2ccc(O)cc2)CC1c1ccccc1 (centres undefined)	0.4	1.7	-8.6	33.0	-11.3	.
CCOc1cc(S(=O)(=O)Nc2ccccc2CC)ccc1Cl	-0.4	-1.0	11.3	102.2*	-5.4	76.6*
COc1ccccc1-c1nc2cc3ccccc3cc2nc1-c1ccccc1	-0.6	1.2	-3.2	8.4	0.5	.
Cc1sc2ncnc(N3CCCCC3C)c2c1C (centres undefined)	0.4	2.2	-75.3	98.7*	-0.2	70.3*
Cc1ccc(N2CC(=O)Nc3c(oc4nc(-c5ccccc5)cc(C)c34)C2=O)cc1	2.1	2.8	18.1	97.2*	24.7	-68.8
FC(F)(F)c1ccc(/C=N/NC(=S)NC2CCCCC2)cc1	-0.9	-1.3	-23.3	106.0*	-7.6	107.9*
C/C(=N\N=C(/N)SC1CC(=O)N(c2ccc(Cl)c(Cl)c2)C1=O)c1cccs1 (centres undefined)	-0.5	-0.4	-8.9	109.9*	2.7	18.6
N#CCSc1nnc(-c2sc3ccccc3c2Cl)o1	-0.8	4.5	-24.8	61.3	-11.5	.
CCOC(=O)C(C(=O)OCC)C(C(=O)OCC)N1CCOCC1 (centres undefined)	-11.1	-10.7	-5.7	102.4*	7.7	-93.5
Cc1cc(C)n(-c2nc3ccccc3nc2N2CCCCCC2)n1	0.0	-1.2	12.3	96.1*	7.9	36.1
CCOC(=O)Cc1csc(NC(=O)NC2(C(F)(F)F)Oc3cc(Cl)c(Cl)cc3O2)n1	7.2	-1.7	-50.1	102.3*	19.6	110.0*
O=C(On1c(-c2ccccc2)nc2ccccc2c1=O)c1ccco1	-2.2	-0.7	22.6	104.5*	0.1	116.3*
CCOC(=O)c1c(/N=C/C2=C(O)CC(C)(C)CC2=O)sc(C(C)=O)c1C	3.5	0.8	-0.3	51.3	-1.3	.
Cn1cc(Cl)c(C(=O)OCC(=O)c2ccccc2)n1	1.1	4.9	-2.1	.	-3.1	.
O=C(Nc1ccc(Cl)c(Cl)c1)N(Cc1cccnc1)Cc1ccco1	-4.4	-1.8	0.2	31.8	2.8	.
O=C(N/N=C/c1cccc2ccccc12)c1n[nH]c2c1CCCC2	3.8	2.1	-51.4	100.7*	24.7	8.7
